Ki and Efficacy data for 22 compounds are collected here from ChEMBL document CHEMBL1142695, “Discovery of functionally selective 7,8,9,10-tetrahydro-7,10-ethano-1,2,4-triazolo[3,4-a]phthalazines as GABA A receptor agonists at the alpha3 subunit” (J Med Chem, 2005).

SMILES strings stand for the structures. A value given as a limit tells only on which side of the number the result lay.

Holding throughout (type): cell-based
In test [1] the target is T1, GABA-A receptor; alpha-1/beta-3/gamma-2 (Homo sapiens, UniProt P14867+P18507+P28472).
T1 sequence (P14867 whole entry): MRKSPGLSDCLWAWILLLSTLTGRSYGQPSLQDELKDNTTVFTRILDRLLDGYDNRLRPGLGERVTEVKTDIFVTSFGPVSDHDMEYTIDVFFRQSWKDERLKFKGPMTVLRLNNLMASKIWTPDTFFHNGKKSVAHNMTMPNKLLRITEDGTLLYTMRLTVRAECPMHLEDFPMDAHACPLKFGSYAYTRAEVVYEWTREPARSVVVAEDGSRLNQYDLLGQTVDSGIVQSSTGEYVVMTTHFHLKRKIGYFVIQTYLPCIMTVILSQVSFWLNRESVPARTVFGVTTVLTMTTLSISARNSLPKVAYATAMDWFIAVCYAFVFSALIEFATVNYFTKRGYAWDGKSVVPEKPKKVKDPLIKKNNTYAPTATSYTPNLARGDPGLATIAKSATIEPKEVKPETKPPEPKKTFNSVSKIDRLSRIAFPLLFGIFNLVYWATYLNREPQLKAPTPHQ
T1 sequence (P18507 whole entry): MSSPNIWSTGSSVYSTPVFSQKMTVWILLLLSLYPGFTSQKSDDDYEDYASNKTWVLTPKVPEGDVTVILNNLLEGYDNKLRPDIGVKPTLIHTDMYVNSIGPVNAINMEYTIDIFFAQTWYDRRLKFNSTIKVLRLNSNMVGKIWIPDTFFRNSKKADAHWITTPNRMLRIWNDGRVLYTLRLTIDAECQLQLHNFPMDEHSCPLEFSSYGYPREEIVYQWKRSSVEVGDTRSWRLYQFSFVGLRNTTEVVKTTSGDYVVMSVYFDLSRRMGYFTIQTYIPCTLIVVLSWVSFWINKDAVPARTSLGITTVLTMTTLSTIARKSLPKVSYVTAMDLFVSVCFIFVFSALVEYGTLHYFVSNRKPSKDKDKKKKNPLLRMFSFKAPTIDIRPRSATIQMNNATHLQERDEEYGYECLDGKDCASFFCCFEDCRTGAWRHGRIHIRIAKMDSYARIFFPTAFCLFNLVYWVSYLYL
T1 sequence (P28472 whole entry): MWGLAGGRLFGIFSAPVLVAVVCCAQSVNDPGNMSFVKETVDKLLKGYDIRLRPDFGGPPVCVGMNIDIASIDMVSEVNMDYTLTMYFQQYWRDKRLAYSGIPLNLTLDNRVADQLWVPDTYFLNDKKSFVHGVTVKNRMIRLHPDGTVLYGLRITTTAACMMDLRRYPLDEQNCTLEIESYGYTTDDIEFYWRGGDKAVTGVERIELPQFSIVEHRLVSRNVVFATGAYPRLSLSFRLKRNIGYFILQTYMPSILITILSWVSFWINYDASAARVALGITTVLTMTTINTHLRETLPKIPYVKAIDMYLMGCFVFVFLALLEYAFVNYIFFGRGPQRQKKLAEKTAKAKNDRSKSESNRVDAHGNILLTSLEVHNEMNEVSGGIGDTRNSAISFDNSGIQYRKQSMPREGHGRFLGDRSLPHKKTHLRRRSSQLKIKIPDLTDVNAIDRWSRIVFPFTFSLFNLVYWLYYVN
Kind of test: Inhibition of [3H]Ro-151788 binding to recombinant human gamma-aminobutyric-acid A receptor alpha-1-beta-3-gamma-2 subtype expressed in L (tk-) cells.

In test [2] the target is T2, GABA-A receptor; alpha-2/beta-3/gamma-2 (Homo sapiens, UniProt P18507+P28472+P47869).
T2 sequence (P18507 whole entry): T1 sequence (P18507 whole entry)
T2 sequence (P28472 whole entry): T1 sequence (P28472 whole entry)
T2 sequence (P47869 whole entry): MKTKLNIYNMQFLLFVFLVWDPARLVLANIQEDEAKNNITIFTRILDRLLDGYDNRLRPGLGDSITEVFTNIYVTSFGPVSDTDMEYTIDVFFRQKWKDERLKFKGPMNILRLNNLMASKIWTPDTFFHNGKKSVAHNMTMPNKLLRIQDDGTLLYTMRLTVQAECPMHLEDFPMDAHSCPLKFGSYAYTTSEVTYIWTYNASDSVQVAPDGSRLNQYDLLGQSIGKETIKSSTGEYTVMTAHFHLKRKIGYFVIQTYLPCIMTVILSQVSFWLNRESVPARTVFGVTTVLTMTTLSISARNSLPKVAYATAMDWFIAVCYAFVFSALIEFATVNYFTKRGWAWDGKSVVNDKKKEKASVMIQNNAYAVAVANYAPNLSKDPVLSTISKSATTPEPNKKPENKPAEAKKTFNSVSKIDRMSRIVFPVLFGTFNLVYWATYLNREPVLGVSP
Kind of test: Inhibition of [3H]Ro-151788 binding to recombinant human gamma-aminobutyric acid A receptor alpha-2-beta-3-gamma-2 subtype expressed in L (tk-) cells.

The target of test [3] is GABA-A receptor; alpha-3/beta-3/gamma-2 (Homo sapiens) (UniProt P18507+P28472+P34903). Kind of test: Efficacy was measured as modulation of the current in response to GABA at hGABA alpha-3-beta-3-gamma-2 receptor expressed in Xenopus oocytes. The note with it: Oocyte. The procedure, abridged: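 Two-electrode voltage clamp on Xenopus oocytes expressing each receptor combination. […] Value is percent increase or decrease of the EC20 GABA current.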

Test [4] deals with T3, GABA-A receptor; alpha-3/beta-3/gamma-2 (Homo sapiens, UniProt P18507+P28472+P34903).
T3 sequence (P18507 whole entry): T1 sequence (P18507 whole entry)
T3 sequence (P28472 whole entry): T1 sequence (P28472 whole entry)
T3 sequence (P34903 whole entry): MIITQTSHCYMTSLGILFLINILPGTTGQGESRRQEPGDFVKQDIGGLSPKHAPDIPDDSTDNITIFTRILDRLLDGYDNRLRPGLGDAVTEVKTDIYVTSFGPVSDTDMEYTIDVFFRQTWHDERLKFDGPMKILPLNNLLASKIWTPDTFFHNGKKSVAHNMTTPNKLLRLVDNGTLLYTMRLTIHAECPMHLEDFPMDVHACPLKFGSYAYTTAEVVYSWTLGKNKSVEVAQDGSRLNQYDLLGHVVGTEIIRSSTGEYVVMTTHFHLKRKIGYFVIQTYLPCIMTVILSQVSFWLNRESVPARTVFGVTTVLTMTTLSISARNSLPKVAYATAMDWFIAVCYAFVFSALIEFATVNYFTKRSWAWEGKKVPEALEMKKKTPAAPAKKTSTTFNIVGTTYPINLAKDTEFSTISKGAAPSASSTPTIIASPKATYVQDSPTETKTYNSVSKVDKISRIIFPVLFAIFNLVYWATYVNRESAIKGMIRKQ
Kind of test: Inhibition of [3H]Ro-151788 binding to recombinant human gamma-aminobutyric-acid A receptor alpha-3-beta-3-gamma-2 subtype expressed in L (tk-) cells.

Test [5] has as its target T4, GABA-A receptor; alpha-5/beta-3/gamma-2 (Homo sapiens, UniProt P18507+P28472+P31644).
T4 sequence (P18507 whole entry): T1 sequence (P18507 whole entry)
T4 sequence (P28472 whole entry): T1 sequence (P28472 whole entry)
T4 sequence (P31644 whole entry): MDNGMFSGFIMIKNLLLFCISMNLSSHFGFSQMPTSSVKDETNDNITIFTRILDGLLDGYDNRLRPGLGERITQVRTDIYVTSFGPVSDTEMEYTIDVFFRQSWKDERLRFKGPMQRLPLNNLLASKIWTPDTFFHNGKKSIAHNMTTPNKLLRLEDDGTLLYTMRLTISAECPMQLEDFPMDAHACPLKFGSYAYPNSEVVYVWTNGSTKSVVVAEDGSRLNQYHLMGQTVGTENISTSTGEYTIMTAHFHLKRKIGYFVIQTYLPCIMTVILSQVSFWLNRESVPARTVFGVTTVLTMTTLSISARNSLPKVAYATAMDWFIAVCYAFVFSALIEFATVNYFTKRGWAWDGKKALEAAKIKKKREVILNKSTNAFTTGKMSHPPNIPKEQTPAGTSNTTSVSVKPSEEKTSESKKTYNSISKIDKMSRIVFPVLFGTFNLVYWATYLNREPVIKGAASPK
Kind of test: Inhibition of [3H]Ro-151788 binding to recombinant human gamma-aminobutyric-acid A receptor alpha-5-beta-3-gamma-2 subtype expressed in L (tk-) cells.

`c1ccc(-c2nnc3c4c(c(OCc5cnccn5)nn23)C2CCC4CC2)cc1`: the Ki in test [1] was determined as 16 nM; in test [2], 6.5 nM; in test [4] it was 3 nM; in test [5], 0.77 nM. Moreover, in test [3], the Efficacy was found to be 27%.

Regarding `COC(=O)c1cccnc1COc1nn2c(-c3ccccc3)nnc2c2c1C1CCC2CC1`, the Ki came to 30 nM in test [2], 7.1 nM in test [4] and 2.5 nM in test [5]. The same compound came in with an Efficacy in test [3] of 29%.

For `Cc1ccnc(COc2nn3c(-c4ccccc4)nnc3c3c2C2CCC3CC2)c1C`, the Ki in test [1] was found to be 11 nM; in test [2], 4 nM; in test [4], 1.7 nM; in test [5], 1 nM. Also, the Efficacy in test [3] was 17%.

Regarding `OCCCCOc1nn2c(-c3ccccc3)nnc2c2c1C1CCC2CC1`, the Ki was determined as 71 nM in test [1], 34 nM in test [2], 19 nM in test [4] and 8.5 nM in test [5]. The compound further gave an Efficacy in test [3] of 20%.

As to `COc1cccnc1COc1nn2c(-c3ccccc3)nnc2c2c1C1CCC2CC1`, the Ki in test [1] is 17 nM; in test [2], 9.1 nM; in test [4] it was 2.4 nM; in test [5], 0.65 nM. The compound further showed an Efficacy in test [3] of 8%.

As for `Cc1ccc(COc2nn3c(-c4ccccc4)nnc3c3c2C2CCC3CC2)nn1`, the Ki in test [1] came out at 50 nM; in test [2], 22 nM; in test [4] it was 10 nM; in test [5] it was 2.1 nM. This compound had an Efficacy in test [3] of 31%.

On to `CCCn1cnc(COc2nn3c(-c4ccccc4)nnc3c3c2C2CCC3CC2)n1`, for which the Ki in test [1] is 78 nM; in test [2] it was 50 nM; in test [4], 40 nM; in test [5], 9 nM. The compound further registered an Efficacy in test [3] of 83%.

For the compound `N#Cc1cccnc1COc1nn2c(-c3ccccc3)nnc2c2c1C1CCC2CC1`, the Ki came to 13 nM in test [1], 5.9 nM in test [2], 1.7 nM in test [4] and 0.54 nM in test [5]. The Efficacy in test [3] stood at 17%.

With `Cn1ncnc1COc1nn2c(-c3ccccc3)nnc2c2c1C1CCC2CC1`, the Ki in test [1] came out at 11 nM; in test [2], 5.2 nM; in test [4], 2.8 nM; in test [5], 0.39 nM. Besides, the Efficacy in test [3] was 22%.

Consider `Cc1c[nH]c(COc2nn3c(-c4ccccc4)nnc3c3c2C2CCC3CC2)n1`, for which the Ki was found to be 85 nM in test [1], 15 nM in test [2], 7.8 nM in test [4] and 0.9 nM in test [5]. In test [3], the Efficacy came out at 28%.

`Fc1ccccc1-c1nnc2c3c(c(OCc4ccccn4)nn12)C1CCC3CC1`: the Ki in test [1] was 28 nM; in test [2] it was 16 nM; in test [4], 6.1 nM; in test [5], 0.54 nM.

In the case of `CSOc1ccc(COc2nn3c(-c4ccccc4)nnc3c3c2C2CCC3CC2)cc1`, the Ki in test [1] is 96 nM; in test [2], 41 nM; in test [4], 31 nM; in test [5] it was 7.6 nM.

Consider `OCC1CCC(COc2nn3c(-c4ccccc4)nnc3c3c2C2CCC3CC2)CC1` (stereo in doubt), for which the inhibition constant Ki in test [1] was more than 1000 nM; in test [2], more than 1000 nM; in test [4] it was more than 1000 nM; in test [5] it was 88 nM.

`c1ccc(-c2nnc3c4c(c(OCc5nc[nH]n5)nn23)C2CCC4CC2)cc1`: the Efficacy in test [3] turned out to be 49%.

Turning to `Cc1csc(-c2nnc3c4c(c(OCc5ccccn5)nn23)C2CCC4CC2)n1`, the Ki in test [1] is more than 1000 nM; in test [2], 140 nM; in test [4] it was 100 nM; in test [5] it was 26 nM.

Take `c1ccc(-c2nnc3c4c(c(OCc5ccncn5)nn23)C2CCC4CC2)cc1`: the Ki in test [1] turned out to be 22 nM; in test [2] it was 8.1 nM; in test [4], 3.1 nM; in test [5], 0.555 nM. The compound further showed an Efficacy in test [3] of 14%.

Consider `Cc1cccc(-c2nnc3c4c(c(OCc5ccccn5)nn23)C2CCC4CC2)c1`, for which the inhibition constant (Ki) came to 570 nM in test [1], 210 nM in test [2], 140 nM in test [4] and 17 nM in test [5].

For `O=C(Nc1ccccn1)c1nn2c(-c3ccccc3)nnc2c2c1C1CCC2CC1`, the Ki was more than 1000 nM in test [1], 290 nM in test [2], 170 nM in test [4] and 40 nM in test [5].

With `c1ccc(COc2nn3c(C4CC4)nnc3c3c2C2CCC3CC2)nc1`, the Ki was determined as 130 nM in test [1], 24 nM in test [2], 18 nM in test [4] and 1.8 nM in test [5].

`c1ccc(COc2nn3c(N4CCOCC4)nnc3c3c2C2CCC3CC2)nc1`: the Ki in test [1], in test [2], in test [4] and in test [5] was more than 1000 nM each time.

Turning to `Cc1conc1COc1nn2c(-c3ccccc3)nnc2c2c1C1CCC2CC1`, the Ki was 80 nM in test [1], 35 nM in test [2], 18 nM in test [4] and 2.7 nM in test [5].

Consider `Cn1nnnc1COc1nn2c(-c3ccccc3)nnc2c2c1C1CCC2CC1`, for which the Ki is 78 nM in test [1], 59 nM in test [2], 21 nM in test [4] and 4.4 nM in test [5].

Usually Ki stands for the equilibrium dissociation constant of an inhibitor or competing ligand from its target.
